# UPR XBP1 act = activators of adaptive XBP1 UPR arm, primary screen, cell-based, CHO-XBP1 luciferase reporter, luminescence, uHTS | 0.33% of 330,000 active | IRE1-XBP1 UPR activation; percent of tunicamycin response, DMSO as zero | activation, % at 20 µM | AID 463104, 2010;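 active means versus positive control, 20 µM dose yields 30% or more activation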;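 further: 100% = tunicamycin at 10 µg/mL and 0% = DMSO only wells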
#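 Signal: luciferase luminescence; Assay system: CHO-XBP1 luciferase reporter cells; Amount: one thousand reporter cells per well; Dosing: 20 µM single concentration, DMSO 1%; Benchmarks: high control tunicamycin 10 µg/mL final, low control DMSO vehicle only; Schedule: 6 h compound exposure at 37 °C, 5% CO2; Evaluation: percent activation relative to tunicamycin reference.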
# M18AAP inhibitor = PfM18AAP inhibitors, malaria aminopeptidase, primary screen, biochemical, QFRET, recombinant enzyme; H-Glu-NHMec fluorogenic cleavage; AID 1822, 2009; inhibition, % at 7.35 µM; M18 aspartyl aminopeptidase (Plasmodium falciparum 3D7); 1.2% of 290,000 active;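 active means inhibition above the campaign mean inhibition over all tested compounds plus 3 SD, cut at about 28% in these data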;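 further: 0% = plate median of test compound wells and 100% = 2 mM ZnCl2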
# UPR CHOP act = activators of apoptotic CHOP UPR arm, primary screen, cell-based, CHO-CHOP luciferase reporter, luminescence, uHTS. UPR activation; percent of tunicamycin response over DMSO baseline. activation, % at 10 µM. 0.34% of 330,000 active. AID 449763, 2010;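 active means at 10 µM dose, activation of 40% or more, normalized to positive control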;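 further: 100% = tunicamycin at 10 µg/mL and 0% = DMSO alone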
#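 System: CHO-CHOP luciferase reporter cell line; amount: 500 cells/well; buffer or medium: F12 medium containing 10% fetal bovine serum; incubation: 6 h compound exposure at 37 °C after overnight seeding; measured by: luciferase luminescence after 10 min with Steady-Glo reagent; evaluation: % reporter activation, DMSO baseline versus tunicamycin full activation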
# CHOP inhibitor = inhibitors of CHOP promoter induction, primary screen, cell-based, unfolded protein response, luciferase reporter. inhibition, % at 10 µM. AID 2732, 2010. 3.8% of 220,000 active. CHO-K1 CHOP-promoter luciferase, tunicamycin-induced, 15-18 h;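 active means compounds that reduced the stress-induced luciferase reporter signal by more than about 70% of percent inhibition, limit read from the data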;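 further: 0% = tunicamycin plus vehicle and 100% = wells without tunicamycin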
# HCV NS3 hel inh = inhibitors of HCV NS3 helicase, primary screen, biochemical, Cy5 molecular beacon fluorescence; 0.56% of 290,000 active; Hepatitis C virus NS3 helicase; inhibition, % at 10.9 µM; NS3 helicase DNA unwinding; AID 1800, 2009;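 active means inhibition above the mean of all tested compounds plus 3 SD, set per campaign, cut at about 35% in these data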;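 further: 0% = DMSO wells and 100% = thioflavine S control wells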
#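 Assay system: hepatitis C virus NS3 helicase domain fragment enzyme. Also added: annealed dual-labelled DNA beacon duplex, ATP-started. Timing: 1 h reaction at 25 °C, ATP-initiated. Technique: Cy5 fluorescence at 0 and 60 min, beacon hairpin quenching. Evaluation: % inhibition of unwinding. Replication: one well per compound.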
# p97 ATPase inh = inhibitors of human p97 ATPase, primary screen, biochemical; recombinant p97 ATPase, Kinase-Glo ATP luminescence, 3 h; inhibition, % at 8 µM; 0.42% of 220,000 active; in the data active means inhibition above about 15%;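 further: 0% = DMSO vehicle and 100% = wells lacking enzyme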
# * marks the source's active call; other numbers are inactive results; · = no result given. This is a sample that favours compounds with a hit; in the whole collection about 4.5% have one here.
SMILES,UPR XBP1 act,M18AAP inhibitor,UPR CHOP act,CHOP inhibitor,HCV NS3 hel inh,p97 ATPase inh
CC(C/C=N/NC(=O)COc1cc(Cl)ccc1Cl)c1ccccc1 (stereo unspecified),-2,3,1,79*,-9,-1
CC(=O)c1c(C)oc2c1C(=O)c1ccccc1C2=O,·,-2,·,73*,6,4
CCCCCCCCOC(=O)c1ccc(N)cc1,-2,-5,2,76*,-3,0
Sc1nnc(-c2ccc(Cl)cc2)n1Cc1ccccc1,-2,·,0,·,·,·
O=C(O)CSc1cc(C(=O)c2ccccc2O)cn2c(=O)c3c4c(sc3nc12)CCCC4,·,0,·,89*,22,-2
Cc1cc(NC(=O)c2ccccc2)no1,-4,-10,6,·,-10,·
CCCN(CC(=O)Nc1ccccc1C)C(=O)c1ccc2ccccc2n1,-4,·,0,·,·,·
O=C(NNc1ccc(F)cc1)c1c(F)cccc1Cl,-3,30*,0,-11,0,4
COc1ccc(OC)c(/C=C2\SC(=S)N(NS(=O)(=O)c3ccccc3)C2=O)c1,-2,-2,0,·,33,·
CCc1ccc2[nH]c(=O)c(CN(Cc3ccccc3OC)Cc3nnnn3Cc3ccco3)cc2c1,0,26,7,74*,20,3
O=C(NNc1nc2ccc(F)cc2s1)c1cccc(F)c1,1,22,3,-7,-4,2
CCc1ccc(/C=C2\SC(=S)N(CCC(=O)NC3=NCCS3)C2=O)cc1,1,-8,-6,88*,13,5
CCC(C)NC(=O)c1cnn2c1NC(c1ccc3c(c1)OCO3)CC2C(F)(F)F (stereo unspecified),-1,-2,0,29,-14,3
C/C(=N\NC(=O)c1n[nH]c2c1CCC2)c1cccs1,-9,9,-7,86*,9,-22
COc1ccc(S(=O)(=O)NCCSCc2cccc(C)c2)cc1Br,-2,-7,2,85*,-9,-4
CCCCCc1nc2c(C#N)c(-c3ccc(Cl)cc3)ccn2n1,4,3,3,92*,-13,0
Cc1cc(S(=O)(=O)Nc2ccc(C(=O)NCCCN3CCCC3=O)cc2)ccc1F,-2,·,-1,·,·,·
CC1(C)CC(=O)C=C(NNC(=O)c2ccccc2O)C1,-3,9,-2,-13,9,-8
CNc1ccc(/C=C2\COc3ccccc3C2=O)cc1[N+](=O)[O-],4,4,4,-56,-2,3
COc1cc(/C=N/NC(=O)/C(=C\c2ccc([N+](=O)[O-])cc2)NC(=O)c2ccccc2)cc(OC)c1O,0,29*,-2,30,-5,12
O=C(Nc1ccc(Br)cc1)c1cc([N+](=O)[O-])cc([N+](=O)[O-])c1,0,-11,3,·,-3,·
C=CCN(Cc1cccs1)C(=O)CN1CCN(S(=O)(=O)c2ccc3c(c2)OCCCO3)CC1,2,·,0,·,·,·
O=C(COC(=O)c1ccccc1)Nc1ncc([N+](=O)[O-])s1,4,·,1,·,·,·
C/C(CC(=O)Nc1ccc(N(C)C)cc1)=N\NC(=O)c1ccc([N+](=O)[O-])cc1Cl,0,13,1,40,6,-1
CC(=O)Nc1ccc(S(=O)(=O)N2CCC(C(=O)NCCC(=O)NCc3ccccc3)CC2)cc1,-5,-4,-2,·,12,·
N#C/C(=C\c1ccc(N2CCCCC2)c([N+](=O)[O-])c1)c1nn(-c2ccccc2)c(N)c1C#N,-1,-10,0,23,-12,6
COc1ccc(-c2nc(N)n(C(=O)Cc3ccccc3)n2)cc1,0,-7,1,49,8,-4
Cc1nn(-c2ccccc2)c(C)c1NC(=O)COC(=O)Cc1ccccc1F,0,·,0,·,·,·
